Experimental data published in ChEMBL document CHEMBL1124584, “Effect of triphenylacrylonitrile derivatives on estradiol-receptor binding and on human breast cancer cell growth” (J Med Chem, 1989).

Experiments:
MCF7 [1] = experiment: Inhibitory activity against proliferation of MCF-7 cells in presence of 10e-6 M concentration of [3H]- estradiol (E2); type: functional; conditions: Homo sapiens
MCF7 [2] = experiment: Percent of inhibitory activity against proliferation of MCF-7 cells in presence of 10e-6 M concentration of […] (E2).; type: functional, Homo sapiens
Procedure, shortened: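 Cytotoxicity assay: MCF-7 cells were seeded at 20000/well in phenol-red-free medium with 5% DCC-treated FCS and exposed to compound (3–10 µM) plus 1 µM E2 for 6 days. Medium was renewed every 2 days. DNA content was read in triplicate wells as % of 1 µM E2 alone. Values are given as the IC30 and as % inhibition at 10^-5 M.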

[3] = target: T1, Estrogen receptor (Bos taurus) (UniProt Q9XSB5+P49884); conditions: Uterus; Cytosol
[4] = target: T1, Estrogen receptor (Bos taurus); conditions: Uterus; Cytosol; remark: listed apart in the source
BT-20 [5] = experiment: Percent of inhibitory activity against proliferation of BT-20 cells in presence of TPE at 10e-5 M concentration.; type: functional; conditions: Homo sapiens
Procedure, shortened: (§1)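 ER-negative BT-20 cells were seeded at 40000/well in phenol-red-free MEM-based medium and exposed to compound (3–10 µM) for 5 or 6 days, with medium renewed every 2 days. DNA content was read in triplicate wells as % of vehicle control. Values are given as the IC30 and as % inhibition at 10^-5 M.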

[6] = target: T2, Anti-estrogen binding site (AEBS) (Homo sapiens) (UniProt Q15125+Q9UBM7); experiment: Relative binding affinity for antiestrogen binding site (AEBS) of calf uterus 2 hr incubation at 0C; type: tissue-based
Procedure, shortened: (§2)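 Calf uterus was homogenized in TED buffer (10 mM Tris-HCl, 1.5 mM EDTA, 1 mM DTT, pH 7.4) and spun at 12000 g for 1 h at 0–4 °C. […] Free ligand was removed with dextran-charcoal, and bound ligand was counted by scintillation. RBA was taken from the 50% displacement concentration.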

BT-20 [7] = experiment: Inhibitory activity against proliferation of BT-20 cells in presence of TPE at 10e-5 M concentration.; type: functional; conditions: Homo sapiens; procedure, shortened: as §1
MCF7 [8] = experiment: Percent of effective dose for […] against proliferation of MCF-7 cells.; type: functional, Homo sapiens
Procedure, shortened: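 MCF-7 cells were kept 6 days in phenol-red-free MEM-based medium with 5% dextran-charcoal-stripped FCS, then seeded at 10000 cells/well. After 1 day they got test compound (10 pM to 1 µM) without E2, or vehicle (0.2% ethanol); medium was renewed every 2 days. DNA was assayed after 8–10 days in triplicate wells. % agonist = (TPE−control)/(E2−control)×100, from the EC50 or the maximum response.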

[9] = target: T2, Anti-estrogen binding site (AEBS) (Homo sapiens); experiment: Relative binding affinity for antiestrogen binding site (AEBS) of calf uterus cytosol; type: tissue-based; procedure, shortened: as §2
MCF7 [10] = experiment: Percent of inhibitory activity versus 0.1 nm […] against proliferation of MCF-7 cells.; type: functional, Homo sapiens
Procedure, shortened: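 Same MCF-7 pre-culture in steroid-depleted phenol-red-free medium, seeded at 10000 cells/well. Cells grew with 0.1 nM E2 plus various compound concentrations, medium renewed every 2 days, for 8 days. DNA was measured in triplicate wells, as % DNA relative to E2 alone. % antagonist = (E2−TPE)/(E2−control)×100, from the IC50 or the response at 10^-6 M.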

MCF7 [11] = experiment: In vitro inhibition of MCF-7 cell proliferation compared to 0.1 nM [3H]-estradiol.; type: functional, cell-based; conditions: Homo sapiens
MCF7 [12] = experiment: Effective dose for [3H]- estradiol against proliferation of MCF-7 cells; type: functional, cell-based; conditions: Homo sapiens
[13] = target: T1, Estrogen receptor (Bos taurus); experiment: Selectivity for relative binding affinity against estrogen receptor in at 2 hrs and 5 hr in calf uterus cytosol; type: protein assay
Procedure, shortened: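 Calf uterine cytosol (TED buffer, pH 7.4; 180000 g, 1 h) was incubated with 1 nM [3H]E2 and competitor (0.3 nM–10 µM, 1% ethanol), either 2 h at 0 °C or 5 h at 25 °C. Bound ligand was separated with dextran-charcoal and counted by scintillation. RBA came from the concentration giving 50% displacement relative to E2. The value is the ratio of the 25 °C RBA to the 0 °C RBA.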

Structure (SMILES) | IC30 (MCF7 [1]) [µM] | Inhibition (MCF7 [2]) [%] | RBA1 [3] | RBA2 [4] | inhibition at 10 µM (BT-20 [5]) [%] | RBA ([6]; Bos taurus) | IC30 (BT-20 [7]) [µM] | Agonism (MCF7 [8]) [%] | relative binding affinity (RBA) ([9]; Bos taurus) | Inhibition (MCF7 [10]) [%] | IC50 (MCF7 [11]) [µM] | EC50 (MCF7 [12]) [nM] | Selectivity [13] | RBA [6] | relative binding affinity (RBA) [9]
CCN(CC)CCOc1ccc(/C(=C(\C#N)c2ccccc2)c2ccc(O)cc2)cc1 | 3.9 | 89 | 3.6 | 3.4 | 94 | 6.9 | 3.5 | 12 | 6.9 | 100 | 0.025 | 0.03 |  |  | 
CC/C(=C(/c1ccccc1)c1ccc(OCCN(C)C)cc1)c1ccccc1 | 4.3 | 79 |  |  | 52 | 77 | 6.4 | 100 | 77 | 1 |  | 11 |  |  | 
CCN(CC)CCOc1ccc(/C(=C(/C#N)c2ccccc2)c2ccc(O)cc2)cc1 | 4.8 | 77 | 126 | 108 | 57 | 27 | 6.4 | 16 | 27 | 100 | 0.0046 | 0.02 | 0.85 |  | 
CCC(=C(c1ccc(O)cc1)c1ccc(OCCN(C)C)cc1)c1ccccc1 | 4 | 81 |  |  | 65 |  | 4.8 | 10 |  | 100 | 0.0025 | 0.003 |  | 40 | 40
CC/C(=C(/c1ccc(O)cc1)c1ccc(OCCN(C)C)cc1)c1ccccc1 | 5.3 | 74 |  |  | 33 | 20 | 9.3 | 61 | 20 | 91 | 0.022 | 0.016 |  |  | 
CN(C)Cc1cc(C(=C(C#N)c2ccccc2)c2ccc(O)c(CN(C)C)c2)ccc1O | 8.5 | 36 | 0.3 | 0.01 | 15 | < 0.1 |  | 31 | < 0.1 | 7 |  | 44 |  |  | 
CN(C)c1ccc(C(=C(C#N)c2ccccc2)c2ccc(N(C)C)cc2)cc1 | 5.7 | 48 | 0.12 | 0.04 | 30 | < 0.1 | 10 | 85 | < 0.1 | 3 |  | 12 |  |  | 
CC/C(=C(\c1ccccc1)c1ccc(OCCN(C)C)cc1)c1ccccc1 [TAMOXIFEN] | 6.5 | 49 |  |  | 56 | 100 | 5.7 | 21 | 100 | 90 | 0.219 | 0.11 |  |  | 
Cc1ccc(/C(=C(\C#N)c2ccc(O)cc2)c2ccc(O)cc2)cc1 | 6.8 | 54 | 28 | 9.1 | 48 |  | 6.3 | 73 |  | 36 | 0.027 | 0.14 |  |  | 
Cc1ccc(/C(=C(/C#N)c2ccccc2)c2ccc(O)cc2)cc1 | 8.5 | 38 | 29 | 28 | 32 |  | 8.4 | 55 |  | 59 | 0.017 | 0.28 |  |  | 
CCN(CC)CCOc1ccc(C(=C(C#N)c2ccccc2)c2ccc(OCCN(CC)CC)cc2)cc1 | 3.1 | 94 | 0.42 | 0.4 | 87 | 3.6 | 3.3 | 62 | 3.6 | 27 | > 1 | 0.28 |  |  | 
CCN(CC)CCOc1ccc(C(C#N)=C(c2ccccc2)c2ccccc2)cc1 | 4.8 | 53 | 0.17 | 0.01 | 38 | 41 | 9.7 | 71 | 41 | 6 |  | 25 |  |  | 
